Experimental data taken from the array DNA melting data of Ke et al. (doi:10.1101/2024.01.08.574731).

What was measured:
[1] = folding enthalpy; higher = less favourable; fluorescence melt of hairpins on a sequencing array, two-state fit; settings: sodium 0.088 M
In short: (§1)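 Folding enthalpy and melting temperature come from bootstrapped two-state fits to Cy3 fluorescence of library hairpins carrying annealed Cy3 and quencher oligos on a sequenced MiSeq flow cell. Imaging was done in 50 mM Na-HEPES pH 8.0, 25 mM NaCl, stepping by 2.5 °C up to 60 °C, and signals were normalised to pre-quench Cy3 and to control constructs. Results of four replicates were combined by inverse variance, and fitted temperatures were raised by 9.35 °C to match UV melts.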

[2] = melting temperature; fluorescence melt of hairpins on a sequencing array, two-state fit, raised by 9.35 °C to match UV melts; settings: sodium 0.088 M
In short: as §1

| Sequence | folding enthalpy [1] [kcal/mol] | Tm [2] [°C] |
| --- | --- | --- |
| GCGGACGGAAACGTCTGC ((.((((....)))).)) | -36.3 | 65.9 |
| GTACATGAAAATGTAC ((((((....)))))) | -33.9 | 51.2 |
| GCATCGCGAAAGCGCCGC ((..(((....)))..)) | -10.5 | 38 |
| GTTGGGGGAAACCCCAAC (((((((....))))))) | -45.9 | 65.6 |
| GGAGGGGGAAACCTCTCC ((((.((....)).)))) | -35.8 | 51.3 |
| GCAACGCCGAAAGGCTGC (((..(((....)))))) | -15.4 | 47.8 |
| GAGCTGCGAAAGCATCTC (((.(((....))).))) | -29.4 | 46.8 |
| GCGGAGGACCGC ((((....)))) | -19.5 | 52.4 |
| GTATGGGGAAACCCACAC ((.((((....)))).)) | -18.9 | 35.1 |
| GTCCTCGAAAGAGACGAC ((((((....)))..))) | -20 | 42 |
| AACGGGAAACCGTT (((((....))))) | -18.5 | 50.6 |
| GGCTGACCGAAAGGTGCC (((..(((....)))))) | -24.7 | 52.4 |
| GCTTTCGAAAGAAAAAGC ((((((....)))..))) | -26.6 | 36 |
| GCTAAACGAAAGTTAGC (((.(((....)))))) | -26.6 | 48.3 |
| GGCCTTCGAAAGAAAGCC (((.(((....))).))) | -31 | 45.7 |
| GATCGATTCGTCGATC ((((((....)))))) | -41.5 | 55.1 |
| GAATCTCCGAAAGGATTC (((..(((....)))))) | -13.5 | 28.7 |
| CACTTGAAAAAGTG (((((....))))) | -21.2 | 43.6 |
| GAAGGGCGAAAGCCGTTC (((.(((....))).))) | -22.7 | 56.6 |
| CGCACGGAAACGTTGCG ((((((....))).))) | -37.7 | 55.1 |
| GATCGAAGTCTCGATC ((((((....)))))) | -35.1 | 49.2 |
| GGAAGGAAACTTCC (((((....))))) | -24.1 | 46 |
| GTGGCGGGAAACCACCAC ((((.((....)).)))) | -35.4 | 51.5 |

| Sequence | folding enthalpy [1] [kcal/mol] | Tm [2] [°C] |
| --- | --- | --- |
| GATCAGTTCCCTGATC ((((((....)))))) | -32 | 49.7 |
| GATCTATTCGTAGATC ((((((....)))))) | -33.5 | 44.8 |
| GTAGAAGGAAACCTCTAC (((((.(....).))))) | -18.1 | 33.4 |
| GGTCGCGGAAACGTGGCC ((.(.((....)).).)) | -48.9 | 53.5 |
| GGTCTTGCGAAAGCAACC (((..(((....)))))) | -8.24 | 28.8 |
| GATCTGGACACAGATC ((((((....)))))) | -38.8 | 58.5 |
| GTGCGGGCGAAAGCCCAC (((..(((....)))))) | -10.3 | 62.1 |
| GAATACGAAAGTAGATTC ((((((....)))..))) | -20.3 | 29.1 |
| GCCCGCCGAAAGGCGGC (((.(((....)))))) | -7.03 | 66.6 |
| GATCGACCTCTCGATC ((((((....)))))) | -35.8 | 50 |
| GATCAGTGACCTGATC ((((((....)))))) | -30.1 | 48.7 |
| GTCGGCGAAAGCCTCGAC ((((((....)))..))) | -14.7 | 42.4 |
| GTTAGAGGAAACTTTAAC ((((.((....)).)))) | -15.5 | 27.5 |
| GCGTGTGGAAACGTACGC ((((..(....)..)))) | -32.9 | 50.1 |
| GTTGATGAAAATCAAC ((((((....)))))) | -33.9 | 52.4 |
| GTCTGTGGAAACACGGAC (((.(((....))).))) | -34.9 | 53 |
| GGGCAGACGAAAGTCCCC (((..(((....)))))) | -16.8 | 42.9 |
| GGTGTCTCGAAAGAGACC (((..(((....)))))) | -12.3 | 49.4 |
| GCACGGCGAAAGCCATGC (((.(((....))).))) | -36 | 55.1 |
| GCCAACCCGAAAGGGGGC (((..(((....)))))) | -18.8 | 51.8 |
| GATCAGAGCCCTGATC ((((((....)))))) | -36.5 | 47.7 |
| CGTGTCGGAAACGAGACG (((.(((....))).))) | -36 | 51.7 |
| GCCTCACGAAAGTGTGGC (((.(((....))).))) | -43.5 | 63.5 |

| Sequence | folding enthalpy [1] [kcal/mol] | Tm [2] [°C] |
| --- | --- | --- |
| GATCATCGCCATGATC ((((((....)))))) | -35.7 | 46.3 |
| GGGTTGGAAACAACCC ((((((....)))))) | -38.2 | 64.7 |
| GCTAGGCGAAAGCCGGGC ((..(((....)))..)) | -16 | 60 |
| GATCGTACCACGATC ((((((...)))))) | -33.7 | 57.3 |
| GATCACTGATGTGATC ((((((....)))))) | -34.5 | 55.9 |
| GCTCGCGGAAACACGAGC (((((.(....).))))) | -44.6 | 55.2 |
| GAAAGGCGAAAGCCCTTC (((.(((....))).))) | -13 | 38.8 |
| GATCTAGACTTAGATC ((((((....)))))) | -39.3 | 47 |
| GCGGTCGCCCGC ((((....)))) | -18.6 | 56.7 |
| GGCACCGAAAGGTCTGCC ((((((....)))..))) | -22.2 | 48.4 |
| CGTAGCGGAAACGCAACG (((.(((....))).))) | -29.5 | 53 |
| GCGGGGTCCCGC ((((....)))) | -29.3 | 65.1 |
| GGCCTCGAAAGAGGTGCC ((((((....)))..))) | -13.2 | 47.6 |
| GTAGACGAAAGTCACTAC ((((((....)))..))) | -14.2 | 41.1 |
| CGTACGGAAACGTCTACG ((((((....)))..))) | -14.7 | 30.7 |
| GCATAAGGAAACTCATGC ((((.((....)).)))) | -25.2 | 30.7 |
| GTGAACGAAAGTTTTCAC ((((((....)))..))) | -15.6 | 31.1 |
| GATCTGCTCTCAGATC ((((((....)))))) | -36.6 | 48.4 |
| GGTACCCGAAAGGGCACC (((.(((....))).))) | -32.3 | 55.6 |
| GACCCACGAAAGTGAGTC (((.(((....))).))) | -31.2 | 51.2 |
| GTAGTACGAAAGTATTAC (((.(((....))).))) | -31.3 | 41.5 |
| GATCGAGAGATCGATC ((((((....)))))) | -25.6 | 54.7 |
| GCGATCCGAAAGGAACGC (((.(((....))).))) | -40 | 66.8 |
